Data: ChEMBL document CHEMBL1150393, “Evaluation of radiolabeled (hetero)aromatic analogues of N-(2-diethylaminoethyl)-4-iodobenzamide for imaging and targeted radionuclide therapy of melanoma” (J Med Chem, 2008)

Columns and labels:
[1] = Partition coefficient, log P in phosphate buffer solution at pH 7.4; format: physicochemical
Summary of the method: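 Shake-flask partition: 50 µM [¹²⁵I]-labelled compound in phosphate buffer pH 7.4 was mixed with 2 mL n-octanol. Each phase was γ-counted, P was taken as the octanol/buffer activity ratio, and log P was reported.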

[2] = Biodistribution in tumor of C57BL/6 mouse bearing mouse B16-F0 cells at 0.74 to 0.92 MBq, iv after 1 hr; format: ADME, organism-based, Neoplasm; conditions: in vivo
Summary of the method: (§1)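 [¹²⁵I]-labelled compound given iv by tail vein (0.1 µmol per mouse) to male C57BL6 mice bearing s.c. B16-F0 flank tumours (5 × 10⁵ cells in PBS). Two mice per time point were killed by CO₂, frozen in liquid nitrogen and cut into 40 µm cryosections, eight slices per mouse. Slice radioactivity was read on a multiwire proportional counter, converted to kBq/g and reported as %ID/g.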

[3] = Biodistribution in tumor of C57BL/6 mouse bearing mouse B16-F0 cells at 0.74 to 0.92 MBq, iv after 24 hrs; format: ADME, organism-based, Neoplasm; conditions: in vivo; summary of the method: as §1
[4] = Biodistribution in tumor of C57BL/6 mouse bearing mouse B16-F0 cells at 0.74 to 0.92 MBq, iv after 72 hrs; format: ADME, organism-based, Neoplasm; conditions: in vivo; summary of the method: as §1
[5] = Ratio of drug level in tumor to lung of C57BL/6 mouse bearing mouse B16-F0 cells at 0.74 to 0.92 MBq, iv after 1 hr; format: ADME, organism-based; conditions: in vivo
Summary of the method: (§2)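 Tumour and organ radioactive concentrations came from whole-body cryosection counting (40 µm slices, eight per mouse, two mice per time) after tail-vein injection of the [¹²⁵I]-labelled compound (0.1 µmol) into male C57BL6 mice bearing s.c. B16-F0 melanoma. Each value is the ratio of the tumour concentration to the organ concentration.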

[6] = Ratio of drug level in tumor to lung of C57BL/6 mouse bearing mouse B16-F0 cells at 0.74 to 0.92 MBq, iv after 3 hrs; format: ADME, organism-based; conditions: in vivo; summary of the method: as §2
[7] = Ratio of drug level in tumor to lung of C57BL/6 mouse bearing mouse B16-F0 cells at 0.74 to 0.92 MBq, iv after 6 hrs; format: ADME, organism-based; conditions: in vivo; summary of the method: as §2
Brain [8] = test: Biodistribution in brain of C57BL/6 mouse bearing mouse B16-F0 cells at 0.74 to 0.92 MBq, iv after 1 hr; format: ADME, organism-based; conditions: in vivo
Summary of the method: (§3)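 Male C57BL6 mice with s.c. left-flank B16-F0 melanoma (5 × 10⁵ cells in PBS). Two mice per time point frozen in liquid nitrogen after CO₂ sacrifice. Eight 40 µm whole-body cryosections per mouse read by multiwire proportional counter. cpm/mm² converted to kBq/g and expressed as %ID/g.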

[9] = Biodistribution in intestinal content of C57BL/6 mouse bearing mouse B16-F0 cells at 0.74 to 0.92 MBq, iv after 1 hr; format: ADME, organism-based; conditions: in vivo; summary of the method: as §3
[10] = Biodistribution in intestinal content of C57BL/6 mouse bearing mouse B16-F0 cells at 0.74 to 0.92 MBq, iv after 3 hrs; format: ADME, organism-based; conditions: in vivo; summary of the method: as §3
[11] = Biodistribution in intestinal content of C57BL/6 mouse bearing mouse B16-F0 cells at 0.74 to 0.92 MBq, iv after 24 hrs; format: ADME, organism-based; conditions: in vivo; summary of the method: as §3
[12] = Biodistribution in Stomach content of C57BL/6 mouse bearing mouse B16-F0 cells at 0.74 to 0.92 MBq, iv after 1 hr; format: ADME, organism-based; conditions: in vivo; summary of the method: as §3
[13] = Biodistribution in Stomach content of C57BL/6 mouse bearing mouse B16-F0 cells at 0.74 to 0.92 MBq, iv after 6 hrs; format: ADME, organism-based; conditions: in vivo; summary of the method: as §3
Liver = test: Biodistribution in liver of C57BL/6 mouse bearing mouse B16-F0 cells at 0.74 to 0.92 MBq, iv after 1 hr; format: ADME, organism-based; conditions: in vivo; summary of the method: as §3
Muscle tissue [14] = test: Biodistribution in muscle of C57BL/6 mouse bearing mouse B16-F0 cells at 0.74 to 0.92 MBq, iv after 1 hr; format: ADME, organism-based; conditions: in vivo; summary of the method: as §3
Muscle tissue [15] = test: Biodistribution in muscle of C57BL/6 mouse bearing mouse B16-F0 cells at 0.74 to 0.92 MBq, iv after 3 hrs; format: ADME, organism-based; conditions: in vivo; summary of the method: as §3
Muscle tissue [16] = test: Biodistribution in muscle of C57BL/6 mouse bearing mouse B16-F0 cells at 0.74 to 0.92 MBq, iv after 6 hrs; format: ADME, organism-based; conditions: in vivo; summary of the method: as §3
Pancreas = test: Biodistribution in pancreas of C57BL/6 mouse bearing mouse B16-F0 cells at 0.74 to 0.92 MBq, iv after 1 hr; format: ADME, organism-based; conditions: in vivo; summary of the method: as §3
Lung [17] = test: Biodistribution in lung of C57BL/6 mouse bearing mouse B16-F0 cells at 0.74 to 0.92 MBq, iv after 1 hr; format: ADME, organism-based; conditions: in vivo; summary of the method: as §3
Lung [18] = test: Biodistribution in lung of C57BL/6 mouse bearing mouse B16-F0 cells at 0.74 to 0.92 MBq, iv after 3 hrs; format: ADME, organism-based; conditions: in vivo; summary of the method: as §3
Lung [19] = test: Biodistribution in lung of C57BL/6 mouse bearing mouse B16-F0 cells at 0.74 to 0.92 MBq, iv after 6 hrs; format: ADME, organism-based; conditions: in vivo; summary of the method: as §3
Spleen [20] = test: Biodistribution in spleen of C57BL/6 mouse bearing mouse B16-F0 cells at 0.74 to 0.92 MBq, iv after 1 hr; format: ADME, organism-based; conditions: in vivo; summary of the method: as §1
Spleen [21] = test: Biodistribution in spleen of C57BL/6 mouse bearing mouse B16-F0 cells at 0.74 to 0.92 MBq, iv after 3 hrs; format: ADME, organism-based; conditions: in vivo; summary of the method: as §1
Spleen [22] = test: Biodistribution in spleen of C57BL/6 mouse bearing mouse B16-F0 cells at 0.74 to 0.92 MBq, iv after 6 hrs; format: ADME, organism-based; conditions: in vivo; summary of the method: as §1
Kidney [23] = test: Biodistribution in kidney of C57BL/6 mouse bearing mouse B16-F0 cells at 0.74 to 0.92 MBq, iv after 1 hr; format: ADME, organism-based; conditions: in vivo; summary of the method: as §3
Kidney [24] = test: Biodistribution in kidney of C57BL/6 mouse bearing mouse B16-F0 cells at 0.74 to 0.92 MBq, iv after 6 hrs; format: ADME, organism-based; conditions: in vivo; summary of the method: as §3
Blood = test: Biodistribution in blood of C57BL/6 mouse bearing mouse B16-F0 cells at 0.74 to 0.92 MBq, iv after 3 hrs; format: ADME, organism-based; conditions: in vivo; summary of the method: as §3
Thyroid gland [25] = test: Biodistribution in thyroid of C57BL/6 mouse bearing mouse B16-F0 cells at 0.74 to 0.92 MBq, iv after 6 hrs; format: ADME, organism-based; conditions: in vivo; summary of the method: as §1
Thyroid gland [26] = test: Biodistribution in thyroid of C57BL/6 mouse bearing mouse B16-F0 cells at 0.74 to 0.92 MBq, iv after 24 hrs; format: ADME, organism-based; conditions: in vivo; summary of the method: as §1
[27] = Biodistribution in uvea of C57BL/6 mouse bearing mouse B16-F0 cells at 0.74 to 0.92 MBq, iv after 1 hr; format: ADME, organism-based, Uveal tract; conditions: in vivo; summary of the method: as §1
[28] = Biodistribution in uvea of C57BL/6 mouse bearing mouse B16-F0 cells at 0.74 to 0.92 MBq, iv after 3 hrs; format: ADME, organism-based, Uveal tract; conditions: in vivo; summary of the method: as §1
[29] = Biodistribution in uvea of C57BL/6 mouse bearing mouse B16-F0 cells at 0.74 to 0.92 MBq, iv after 6 hrs; format: ADME, organism-based, Uveal tract; conditions: in vivo; summary of the method: as §1
[30] = Biodistribution in uvea of C57BL/6 mouse bearing mouse B16-F0 cells at 0.74 to 0.92 MBq, iv after 72 hrs; format: ADME, organism-based, Uveal tract; conditions: in vivo; summary of the method: as §1
[31] = Ratio of drug level in tumor to brain of C57BL/6 mouse bearing mouse B16-F0 cells at 0.74 to 0.92 MBq, iv after 3 hrs; format: ADME, organism-based; conditions: in vivo; summary of the method: as §2
Brain [32] = test: Biodistribution in brain of C57BL/6 mouse bearing mouse B16-F0 cells at 0.74 to 0.92 MBq, iv after 3 hrs; format: ADME, organism-based; conditions: in vivo; summary of the method: as §3

Compound	logD [1]	Drug uptake [2] [% ID/g]	Drug uptake [3] [% ID/g]	Drug uptake [4] [% ID/g]	Ratio [5]	Ratio [6]	Ratio [7]	Drug uptake (Brain [8]) [% ID/g]	Drug uptake [9] [% ID/g]	Drug uptake [10] [% ID/g]	Drug uptake [12] [% ID/g]	Drug uptake [13] [% ID/g]	Drug uptake (Liver) [% ID/g]	Drug uptake (Muscle tissue [14]) [% ID/g]	Drug uptake (Muscle tissue [15]) [% ID/g]	Drug uptake (Muscle tissue [16]) [% ID/g]	Drug uptake (Lung [17]) [% ID/g]	Drug uptake (Lung [18]) [% ID/g]	Drug uptake (Lung [19]) [% ID/g]	Drug uptake (Spleen [20]) [% ID/g]	further results
CCN(CC)CCNC(=O)c1c[nH]c2ccc([125I])cc2c1=O.Cl.Cl	1.3	4.7	2.7	2.4	2.28	4.6	38.73	0.07	52.94	90.12	12.74	22.27	5.16	0.92	0.13	0.01	2.06	0.88	0.15	1.24	Drug uptake [11]: 1.62 % ID/g; Drug uptake (Pancreas): 5.74 % ID/g; Drug uptake (Spleen [21]): 0.28 % ID/g; Drug uptake (Spleen [22]): 0.26 % ID/g; Drug uptake (Kidney [23]): 2.8 % ID/g; Drug uptake (Kidney [24]): 0.2 % ID/g; Drug uptake (Blood): 0.23 % ID/g; Drug uptake (Thyroid gland [25]): 8.55 % ID/g; Drug uptake (Thyroid gland [26]): 5.09 % ID/g; Drug uptake [27]: 5.12 % ID/g; Drug uptake [28]: 5.66 % ID/g; Drug uptake [29]: 5.18 % ID/g; Drug uptake [30]: 6.79 % ID/g
CCN(CC)CCNC(=O)c1ccc2cc([125I])ccc2c1.Cl	1.33	13	7	1.5	1.1	2.57	4.22	4.37	7.82	25.85	27.82	10.79	9.46	1.92	0.83	0.38	11.82	4.43	2.12	9.7	Ratio [31]: 14.6; Drug uptake (Brain [32]): 0.78 % ID/g; Drug uptake (Pancreas): 10.18 % ID/g; Drug uptake (Spleen [21]): 2.59 % ID/g; Drug uptake (Spleen [22]): 8.05 % ID/g; Drug uptake (Kidney [23]): 13.3 % ID/g; Drug uptake (Kidney [24]): 3.07 % ID/g; Drug uptake (Blood): 1.77 % ID/g; Drug uptake [27]: 13.21 % ID/g; Drug uptake [28]: 13.9 % ID/g; Drug uptake [29]: 12.76 % ID/g; Drug uptake [30]: 7.84 % ID/g
CCN(CC)CCNC(=O)c1cc2cc([125I])ccc2o1.Cl	1.57	8.8	5	2	1.72	5.9	13.3	1.46	182.62	138.09	17.09	10.06	6.44	0.96	0.29	0.19	5.17	1.92	1.45	10.68	Ratio [31]: 31.29; Drug uptake (Brain [32]): 0.24 % ID/g; Drug uptake [11]: 2.33 % ID/g; Drug uptake (Spleen [22]): 11.34 % ID/g; Drug uptake (Kidney [23]): 6.5 % ID/g; Drug uptake (Kidney [24]): 1.82 % ID/g; Drug uptake (Blood): 1.91 % ID/g; Drug uptake (Thyroid gland [25]): 40.63 % ID/g; Drug uptake (Thyroid gland [26]): 30.38 % ID/g; Drug uptake [27]: 28.64 % ID/g; Drug uptake [28]: 20.11 % ID/g; Drug uptake [29]: 13.91 % ID/g; Drug uptake [30]: 10.11 % ID/g
